Measurements taken from ChEMBL document CHEMBL4732237, “Discovery of 4-alkoxy-2-aryl-6,7-dimethoxyquinolines as a new class of topoisomerase I inhibitors endowed with potent in vitro anticancer activity” (2021).

tested on: SK-OV-3; test: Growth inhibition of human SK-OV-3 cells incubated for 48 hrs by sulforhodamine B assay; format: functional
Summary of the method: (§1)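 NCI five-dose screen (0.01–100 µM; five concentrations plus control). Cells grown in RPMI 1640/5% FBS/2 mM L-glutamine and preincubated 24 h, with time-zero plates TCA-fixed. Drug exposure 48 h at 37 °C, followed by SRB protein staining and reading at 515 nm. GI50 is the concentration at [(Ti-Tz)/(C-Tz)]×100 = 50.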

| SMILES | GI50 [nM] |
| --- | --- |
| COc1cc2nc(-c3ccc(Cl)cc3)cc(OCCCN3CCOCC3)c2cc1OC | 3000 |

tested on: 786-0; test: Growth inhibition of human 786-0 cells incubated for 48 hrs by sulforhodamine B assay; format: functional
Summary of the method: (§2)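 NCI five-dose screen covering 0.01–100 µM, prepared as 10-fold or ½-log dilutions from DMSO stock. Cells in RPMI 1640 with 5% FBS were exposed for 48 h at 37 °C after 24 h preincubation. Adherent cells were fixed with TCA (final 10%) and suspension cells were settled before fixing. Stain was SRB, read at 515 nm. GI50 = 50% reduction in net protein increase versus control, with Tz taken at drug addition.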

| SMILES | GI50 [nM] |
| --- | --- |
| COc1cc2nc(-c3ccc(Cl)cc3)cc(OCCCN3CCOCC3)c2cc1OC | 1940 |

tested on: U-251; test: Growth inhibition of human U-251 cells incubated for 48 hrs by sulforhodamine B assay; format: functional
Summary of the method: (§3)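 NCI five-dose assay, with drug stocks in DMSO diluted in medium to five concentrations (10-fold or ½-log series). Cells in RPMI 1640/5% FBS were pre-incubated 24 h, and time-zero plates were TCA-fixed at drug addition. After 48 h at 37 °C, cells were TCA-fixed, SRB-stained and read at 515 nm. GI50 is from [(Ti-Tz)/(C-Tz)]×100 = 50, TGI from Ti = Tz, and LC50 from [(Ti-Tz)/Tz]×100 = -50.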

| SMILES | GI50 [nM] |
| --- | --- |
| COc1cc2nc(-c3ccc(Cl)cc3)cc(OCCCN3CCOCC3)c2cc1OC | 1920 |

tested on: COLO 205; test: Growth inhibition of human COLO 205 cells incubated for 48 hrs by sulforhodamine B assay; format: functional; summary of the method: as §2

| SMILES | GI50 [nM] |
| --- | --- |
| COc1cc2nc(-c3ccc(Cl)cc3)cc(OCCCN3CCOCC3)c2cc1OC | 620 |

tested on: BT-549; test: Growth inhibition of human BT-549 cells incubated for 48 hrs by sulforhodamine B assay; format: functional; summary of the method: as §2

| SMILES | GI50 [nM] |
| --- | --- |
| COc1cc2nc(-c3ccc(Cl)cc3)cc(OCCCN3CCOCC3)c2cc1OC | 2590 |

tested on: SN12C; test: Growth inhibition of human SN12C cells incubated for 48 hrs by sulforhodamine B assay; format: functional; summary of the method: as §1

| SMILES | GI50 [nM] |
| --- | --- |
| COc1cc2nc(-c3ccc(Cl)cc3)cc(OCCCN3CCOCC3)c2cc1OC | 1300 |

tested on: SW-620; test: Growth inhibition of human SW-620 cells incubated for 48 hrs by sulforhodamine B assay; format: functional; summary of the method: as §3

| SMILES | GI50 [nM] |
| --- | --- |
| COc1cc2nc(-c3ccc(Cl)cc3)cc(OCCCN3CCOCC3)c2cc1OC | 3570 |

tested on: PC-3; test: Growth inhibition of human PC-3 cells incubated for 48 hrs by sulforhodamine B assay; format: functional; summary of the method: as §1

| SMILES | GI50 [nM] |
| --- | --- |
| COc1cc2nc(-c3ccc(Cl)cc3)cc(OCCCN3CCOCC3)c2cc1OC | 2630 |

tested on: SNB-75; test: Growth inhibition of human SNB-75 cells incubated for 48 hrs by sulforhodamine B assay; format: functional; summary of the method: as §1

| SMILES | GI50 [nM] |
| --- | --- |
| COc1cc2nc(-c3ccc(Cl)cc3)cc(OCCCN3CCOCC3)c2cc1OC | 2060 |

tested on: RXF 393; test: Growth inhibition of human RXF 393 cells incubated for 48 hrs by sulforhodamine B assay; format: functional; summary of the method: as §1

| SMILES | GI50 [nM] |
| --- | --- |
| COc1cc2nc(-c3ccc(Cl)cc3)cc(OCCCN3CCOCC3)c2cc1OC | 1120 |

tested on: Hs-578T; test: Growth inhibition of human HS-578T cells incubated for 48 hrs by sulforhodamine B assay; format: functional; summary of the method: as §2

| SMILES | GI50 [nM] |
| --- | --- |
| COc1cc2nc(-c3ccc(Cl)cc3)cc(OCCCN3CCOCC3)c2cc1OC | 2400 |

tested on: HCT-29; test: Growth inhibition of human […] cells incubated for 48 hrs by sulforhodamine B assay; format: functional; summary of the method: as §2

| SMILES | GI50 [nM] |
| --- | --- |
| COc1cc2nc(-c3ccc(Cl)cc3)cc(OCCCN3CCOCC3)c2cc1OC | 610 |

tested on: ACHN; test: Growth inhibition of human ACHN cells incubated for 48 hrs by sulforhodamine B assay; format: functional; summary of the method: as §2

| SMILES | GI50 [nM] |
| --- | --- |
| COc1cc2nc(-c3ccc(Cl)cc3)cc(OCCCN3CCOCC3)c2cc1OC | 3640 |

tested on: MDA-MB-468; test: Growth inhibition of human MDA-MB-468 cells incubated for 48 hrs by sulforhodamine B assay; format: functional; summary of the method: as §2

| SMILES | GI50 [nM] |
| --- | --- |
| COc1cc2nc(-c3ccc(Cl)cc3)cc(OCCCN3CCOCC3)c2cc1OC | 1830 |

tested on: EKVX; test: Growth inhibition of human EKVX cells incubated for 48 hrs by sulforhodamine B assay; format: functional; summary of the method: as §2

| SMILES | GI50 [nM] |
| --- | --- |
| COc1cc2nc(-c3ccc(Cl)cc3)cc(OCCCN3CCOCC3)c2cc1OC | 1730 |

tested on: LOX IMVI; test: Growth inhibition of human LOX IMVI cells incubated for 48 hrs by sulforhodamine B assay; format: functional; summary of the method: as §2

| SMILES | GI50 [nM] | TGI [nM] |
| --- | --- | --- |
| COc1cc2nc(-c3ccc(Cl)cc3)cc(OCCCN3CCOCC3)c2cc1OC | 217 | 592 |

tested on: KM12; test: Growth inhibition of human KM12 cells incubated for 48 hrs by sulforhodamine B assay; format: functional; summary of the method: as §2

| SMILES | GI50 [nM] |
| --- | --- |
| COc1cc2nc(-c3ccc(Cl)cc3)cc(OCCCN3CCOCC3)c2cc1OC | 3870 |

tested on: NCI-H226; test: Growth inhibition of human NCI-H226 cells incubated for 48 hrs by sulforhodamine B assay; format: functional; summary of the method: as §1

| SMILES | GI50 [nM] |
| --- | --- |
| COc1cc2nc(-c3ccc(Cl)cc3)cc(OCCCN3CCOCC3)c2cc1OC | 997 |

tested on: UACC-62; test: Growth inhibition of human UACC-62 cells incubated for 48 hrs by sulforhodamine B assay; format: functional; summary of the method: as §3

| SMILES | GI50 [nM] |
| --- | --- |
| COc1cc2nc(-c3ccc(Cl)cc3)cc(OCCCN3CCOCC3)c2cc1OC | 2260 |

tested on: SF-295; test: Growth inhibition of human SF-295 cells incubated for 48 hrs by sulforhodamine B assay; format: functional; summary of the method: as §1

| SMILES | GI50 [nM] |
| --- | --- |
| COc1cc2nc(-c3ccc(Cl)cc3)cc(OCCCN3CCOCC3)c2cc1OC | 1080 |

tested on: SK-MEL-28; test: Growth inhibition of human SK-MEL-28 cells incubated for 48 hrs by sulforhodamine B assay; format: functional; summary of the method: as §1

| SMILES | GI50 [nM] |
| --- | --- |
| COc1cc2nc(-c3ccc(Cl)cc3)cc(OCCCN3CCOCC3)c2cc1OC | 1520 |

tested on: UO-31; test: Growth inhibition of human UO-31 cells incubated for 48 hrs by sulforhodamine B assay; format: functional; summary of the method: as §3

| SMILES | GI50 [nM] |
| --- | --- |
| COc1cc2nc(-c3ccc(Cl)cc3)cc(OCCCN3CCOCC3)c2cc1OC | 1780 |

tested on: HOP-92; test: Growth inhibition of human HOP-92 cells incubated for 48 hrs by sulforhodamine B assay; format: functional; summary of the method: as §2

| SMILES | GI50 [nM] |
| --- | --- |
| COc1cc2nc(-c3ccc(Cl)cc3)cc(OCCCN3CCOCC3)c2cc1OC | 1360 |

tested on: OVCAR-5; test: Growth inhibition of human OVCAR-5 cells incubated for 48 hrs by sulforhodamine B assay; format: functional; summary of the method: as §1

| SMILES | GI50 [nM] |
| --- | --- |
| COc1cc2nc(-c3ccc(Cl)cc3)cc(OCCCN3CCOCC3)c2cc1OC | 1580 |

tested on: HCT-116; test: Growth inhibition of human HCT-116 cells incubated for 48 hrs by sulforhodamine B assay; format: functional; summary of the method: as §2

| SMILES | GI50 [nM] |
| --- | --- |
| COc1cc2nc(-c3ccc(Cl)cc3)cc(OCCCN3CCOCC3)c2cc1OC | 1590 |

tested on: A549; test: Growth inhibition of human A549 cells incubated for 48 hrs by sulforhodamine B assay; format: functional; summary of the method: as §2

| SMILES | GI50 [nM] |
| --- | --- |
| COc1cc2nc(-c3ccc(Cl)cc3)cc(OCCCN3CCOCC3)c2cc1OC | 2020 |

tested on: T47D; test: Growth inhibition of human T47D cells incubated for 48 hrs by sulforhodamine B assay; format: functional; summary of the method: as §3

| SMILES | GI50 [nM] |
| --- | --- |
| COc1cc2nc(-c3ccc(Cl)cc3)cc(OCCCN3CCOCC3)c2cc1OC | 1960 |

tested on: UACC-257; test: Growth inhibition of human UACC-257 cells incubated for 48 hrs by sulforhodamine B assay; format: functional; summary of the method: as §3

| SMILES | GI50 [nM] |
| --- | --- |
| COc1cc2nc(-c3ccc(Cl)cc3)cc(OCCCN3CCOCC3)c2cc1OC | 1920 |

tested on: OVCAR-8; test: Growth inhibition of human OVCAR-8 cells incubated for 48 hrs by sulforhodamine B assay; format: functional; summary of the method: as §1

| SMILES | GI50 [nM] |
| --- | --- |
| COc1cc2nc(-c3ccc(Cl)cc3)cc(OCCCN3CCOCC3)c2cc1OC | 2150 |

tested on: Malme-3M; test: Growth inhibition of human Malme-3M cells incubated for 48 hrs by sulforhodamine B assay; format: functional; summary of the method: as §1

| SMILES | GI50 [nM] |
| --- | --- |
| COc1cc2nc(-c3ccc(Cl)cc3)cc(OCCCN3CCOCC3)c2cc1OC | 2010 |

tested on: CAKI-1; test: Growth inhibition of human CAKI-1 cells incubated for 48 hrs by sulforhodamine B assay; format: functional; summary of the method: as §2

| SMILES | GI50 [nM] |
| --- | --- |
| COc1cc2nc(-c3ccc(Cl)cc3)cc(OCCCN3CCOCC3)c2cc1OC | 305 |

tested on: NCI-H322M; test: Growth inhibition of human NCI-H322M cells incubated for 48 hrs by sulforhodamine B assay; format: functional; summary of the method: as §1

| SMILES | GI50 [nM] |
| --- | --- |
| COc1cc2nc(-c3ccc(Cl)cc3)cc(OCCCN3CCOCC3)c2cc1OC | > 100000 |

tested on: SK-MEL-5; test: Growth inhibition of human SK-MEL-5 cells incubated for 48 hrs by sulforhodamine B assay; format: functional; summary of the method: as §1

| SMILES | GI50 [nM] |
| --- | --- |
| COc1cc2nc(-c3ccc(Cl)cc3)cc(OCCCN3CCOCC3)c2cc1OC | 832 |

tested on: MDA-MB-231; test: Growth inhibition of human MDA-MB-231 cells incubated for 48 hrs by sulforhodamine B assay; format: functional; summary of the method: as §2

| SMILES | GI50 [nM] |
| --- | --- |
| COc1cc2nc(-c3ccc(Cl)cc3)cc(OCCCN3CCOCC3)c2cc1OC | 1010 |

tested on: NCI-H460; test: Growth inhibition of human NCI-H460 cells incubated for 48 hrs by sulforhodamine B assay; format: functional; summary of the method: as §1

| SMILES | GI50 [nM] |
| --- | --- |
| COc1cc2nc(-c3ccc(Cl)cc3)cc(OCCCN3CCOCC3)c2cc1OC | 958 |

tested on: HCC 2998; test: Growth inhibition of human HCC 2998 cells incubated for 48 hrs by sulforhodamine B assay; format: functional; summary of the method: as §2

| SMILES | GI50 [nM] |
| --- | --- |
| COc1cc2nc(-c3ccc(Cl)cc3)cc(OCCCN3CCOCC3)c2cc1OC | 1970 |
